CHOP UPR activ: activators of apoptotic CHOP UPR arm, primary screen, cell-based, CHO-CHOP luciferase reporter, luminescence, uHTS; hit rate 0.34% among 330,000; UPR activation; percent of tunicamycin response over DMSO baseline; activation, % at 10 µM;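 active = at 10 µM dose, activation of 40% or more, normalized to positive control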;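 also: 100% = tunicamycin at 10 µg/mL and 0% = DMSO alone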
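Assay system: CHO-CHOP cells, stable luciferase reporter of PERK-eIF2a-CHOP signalling / Buffer or medium: F12 plus 10% serum / Compound dosing: one dose, 10 µM in 0.5% DMSO / Times: 6 h compound treatment, 37 °C / Technique: luciferase luminescence / Read-out: % reporter activation, DMSO baseline versus tunicamycin full activation / Benchmarks: tunicamycin and DMSO controls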
VLA-4 inh: inhibition in human VLA-4 binding assay, primary screen, VLA-4 allosteric modulator project, MLPCN library, flow cytometry, VLA-4 expressing cells; Integrin alpha-4 (Homo sapiens), P13612; ligand binding flow cytometry; inhibition, % (about 7 µM as worked out from the volumes in the protocol); hit rate 0.2% among 330,000; AID 2557, 2010; in the data active = inhibition above about 50%
B2AR ag: beta2AR agonists driving receptor internalization, primary screen, cell-based, FAP fluorogen, flow cytometry | Beta-2 adrenergic receptor (Homo sapiens), P07550 | Am2.2-beta2AR cells | response, % (no concentration beside the values) | hit rate 0.43% among 340,000;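 active = response above a set limit, near 3 SD of response in nonfluorescent compounds, cut at about 42% in these data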
Target sequence (P07550 whole entry, looked up): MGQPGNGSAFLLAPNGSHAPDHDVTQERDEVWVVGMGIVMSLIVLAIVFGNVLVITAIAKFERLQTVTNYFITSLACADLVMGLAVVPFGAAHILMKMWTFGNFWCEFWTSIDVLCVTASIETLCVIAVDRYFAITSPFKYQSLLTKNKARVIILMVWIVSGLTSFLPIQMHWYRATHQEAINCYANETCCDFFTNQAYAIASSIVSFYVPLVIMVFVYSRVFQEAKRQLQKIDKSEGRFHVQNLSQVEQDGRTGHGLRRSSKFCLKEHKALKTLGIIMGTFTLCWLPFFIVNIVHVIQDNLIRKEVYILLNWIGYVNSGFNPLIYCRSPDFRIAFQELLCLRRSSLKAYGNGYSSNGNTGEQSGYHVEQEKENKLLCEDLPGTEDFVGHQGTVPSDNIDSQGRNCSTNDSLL
UPR XBP1 act: activators of adaptive XBP1 UPR arm, primary screen, cell-based, CHO-XBP1 luciferase reporter, luminescence, uHTS. IRE1-XBP1 UPR activation; percent of tunicamycin response, DMSO as zero. activation, % at 20 µM. hit rate 0.33% among 330,000. AID 463104, 2010;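 active = versus positive control, 20 µM dose yields 30% or more activation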;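 also: 100% = tunicamycin at 10 µg/mL and 0% = DMSO only wells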
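Signal: luciferase luminescence; Assay system: CHO-XBP1 luciferase reporter cells; Amount: one thousand reporter cells per well; Dosing: 20 µM single concentration, DMSO 1%; Benchmarks: high control tunicamycin 10 µg/mL final, low control DMSO vehicle only; Schedule: 6 h compound exposure at 37 °C, 5% CO2; Evaluation: percent activation relative to tunicamycin reference.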
CHOP inh: inhibitors of CHOP promoter induction, primary screen, cell-based, unfolded protein response, luciferase reporter | inhibition, % at 10 µM | AID 2732, 2010 | hit rate 3.8% among 220,000 | CHO-K1 CHOP-promoter luciferase, tunicamycin-induced, 15-18 h;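 active = compounds that reduced the stress-induced luciferase reporter signal by more than about 70% of percent inhibition, limit read from the data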;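 also: 0% = tunicamycin plus vehicle and 100% = wells without tunicamycin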
UPR XBP1 confirm: IRE1-XBP1 UPR arm activators, confirmation, cell-based, CHO-XBP1 luciferase reporter, luminescence, single concentration; shares compounds with UPR XBP1 act; activation, % at 20 µM; hit rate 63% among 1,000; AID 485299, 2010;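 active = reporter signal at least 30% of the positive control's activation in two or more of four replicate wells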;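 also: plate controls were DMSO negative control for no effect and tunicamycin 10 µg/mL positive control for full effect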
An asterisk follows results filed as active; x = no result shown. The full list was thinned out, with hits kept by preference.

SMILES	CHOP UPR activ	VLA-4 inh	B2AR ag	UPR XBP1 act	CHOP inh	UPR XBP1 confirm
Cc1ccc(NC(=O)Cn2c(/C=C/c3ccccc3)nc3ccccc32)cc1C	27	0	-6	51*	28	35*
CCOC(=O)c1nnc(-c2ccccc2)nc1Sc1ccccc1Cl	10	19	10	38*	53	68*
CCn1nc(C)cc1C(=O)Sc1cccc(Br)c1	8	31	-1	97*	19	9
CCc1ccc(NC(=O)C2CCCN2S(=O)(=O)c2ccc3c(c2)C(C)(C)C(=O)N3C)cc1 (stereo not drawn)	1	12	-1	0	x	x
NC1=NC(=O)/C(=C/c2ccccc2OS(=O)(=O)c2ccccc2)S1	2	6	8	0	41	x
COc1ccccc1CN1CC(C(=O)N(C)CCc2nc3ccc(F)cc3[nH]2)CCC1=O (stereo not drawn)	0	1	5	-3	x	x
Nc1ncnc2c1nc(Br)n2C1OC2COP(=O)(O)O[C@@H]2C1O (stereo partly drawn)	x	x	x	x	-15	x
CC(=O)Nc1ccc(S(=O)(=O)Nc2nc3ccc(C)cc3s2)cc1	2	5	-8	0	4	x
CC(C)N(C(=O)[C@H]1C[C@H](CC(=O)NCC23CC4CC(CC(C4)C2)C3)C(=O)N2CCc3c([nH]c4ccc(Cl)cc34)[C@]12C)C(C)C	9	x	-4	39*	x	50*
O=C1C2C3C=CC(CC3)C2C(=O)N1/N=C/c1ccc(O)c(O)c1 (stereo not drawn)	23	-6	3	45*	9	18
COc1cc2c(cc1OC)C(c1ccccc1)N(C(=O)c1cccc(S(C)(=O)=O)c1)CC2 (stereo not drawn)	3	-8	8	4	x	x
Cc1ccc(-c2nc3ccccc3nc2-c2ccccc2)cc1	3	5	-7	-3	x	x
CCCCCOC(=O)Cn1c(=O)oc2ccccc21	1	-22	6	-2	43	x
COCCNC(=O)c1cccc(OC2CCN(Cc3cccc(SC)c3)CC2)c1	2	-13	1	-3	x	x
CCn1c(/C=C/c2c(C)[nH]c3ccccc23)nc2ccccc2c1=O	32	-2	5	216*	94*	81*
CCc1noc(C)c1C(=O)Nc1cc(S(=O)(=O)N2CCOCC2)ccc1N1CCN(CC)CC1	2	7	1	-2	x	x
C=CC[C@@H](CC(=O)N[C@@H](CO)Cc1ccccc1)C(=O)NC[C@@H](OC(=O)[C@@H](CC=C)Cc1ccc(F)cc1)c1ccccc1	5	11	3	32*	x	2
O=C(Nc1cccc(S(=O)(=O)NC2=NCCC2)c1)c1ccc(C(F)(F)F)cc1	-1	9	2	-3	x	x
O=C(/C=C/c1ccc(Cl)cc1)NC(=S)Nc1ccc(N2CCOCC2)c(Cl)c1	25	8	2	124*	41	126*
N#Cc1ccccc1/C=N/Nc1nc(-c2ccccc2)c2cc(Cl)ccc2n1	31	0	-8	62*	89*	102*
CCOC(=O)c1c(N)nn(C(=O)c2ccccc2F)c1-c1ccc(OC)cc1	1	3	-1	-1	21	x
CCOC(=O)c1nnc(-c2ccc(C)cc2)nc1Sc1cccc(Cl)c1	36	31	0	48*	59	46*
Cc1sc(NC(=O)c2ccco2)c(C(c2cccnc2)N2CCN(CCO)CC2)c1C (stereo not drawn)	2	-2	-1	1	36	x
CC(C)c1ccc(C2C3=C(COC3=O)Nc3cc4c(cc32)OCO4)cc1 (stereo not drawn)	4	22	3	43*	-25	93*
COC(=O)c1ccc([C@H](NC(=O)c2ccco2)[C@]2(C)C[C@H]2C2CCCCC2)cc1	-3	28	14	0	x	x
Cc1ccc(C)c(S(=O)(=O)NC2CCSC2=O)c1 (stereo not drawn)	0	x	5	2	x	x
CC(=O)c1cccc(NC(=S)N2CCN(CCN3C(=O)c4cccc5cccc(c45)C3=O)CC2)c1	36	-5	30	159*	-12	-1
CCOC(=O)C1CCCN(Cc2ccc(-c3ccccc3)cc2)C1 (stereo not drawn)	2	9	6	-6	x	x
CCOC(=O)c1cc2c(ccn2-c2ccc(F)cc2)n1CC(=O)N1CCN(C(=O)c2ccco2)CC1	0	-2	-1	45*	-62	11
